Results taken from ChEMBL document CHEMBL3244396, “Synthesis and antileukemic activity of 5-substituted 2,3-dihydro-6,7-bis(hydroxymethyl)-1H-pyrrolizine diesters” (J Med Chem, 1977).

How the values were obtained:
Mus musculus [1] = assay: Toxicity in female BDF1 mouse allografted with mouse L1210 cells assessed as animal survival at 50 mg/kg, ip administered daily for 9 days as Klucel suspension starting 24 hrs after tumor inoculation measured on fifth day; format: organism-based; design: dose 50 mg/kg, route intraperitoneal; conditions: in vivo
How it was run: (§1)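 L1210 leukemia passaged as ascitic fluid and inoculated ip. Test agent given ip as a Klucel (hydroxypropylcellulose) suspension, nine daily doses starting 24 h after tumor inoculation. Acute toxicity read as toxicity-day survivors per group (out of 6), recorded on day 5. Animal weight difference T − C was also recorded. Follows NCI screening protocols.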

P388 [2] = assay: Antitumor activity against mouse P388 cells allografted in male CDF1 mouse assessed as change in body weight at 50 mg/kg, ip administered daily for 9 days as Klucel suspension starting 24 hrs after tumor inoculation; format: functional; conditions: route intraperitoneal
How it was run: (§2)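 Ascitic fluid carrying P388 cells was inoculated ip. Compound was given ip in nine daily doses, starting 24 h after inoculation, in Klucel (hydroxypropylcellulose) suspension or in saline with Tween-80. Body-weight difference (treated minus control) was recorded on day 5. Survival was scored as %T/C of median survival time, and 30-day survival counted as cure.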

P388 [3] = assay: Antitumor activity against mouse P388 cells allografted in female CDF1 mouse assessed as change in body weight at 200 mg/kg, ip administered daily for 9 days as Klucel suspension starting 24 hrs after tumor inoculation; format: functional; conditions: route intraperitoneal; how it was run: as §2
Mus musculus [4] = assay: Toxicity in female BDF1 mouse allografted with mouse L1210 cells assessed as animal survival at 200 mg/kg, ip administered daily for 9 days as Klucel suspension starting 24 hrs after tumor inoculation measured on fifth day; format: organism-based; design: dose 200 mg/kg, route intraperitoneal; conditions: in vivo; how it was run: as §1
P388 [5] = assay: Antitumor activity against mouse P388 cells allografted in female BDF1 mouse assessed as disease cures by measuring 30-days host survival at 12.5 mg/kg, ip administered daily for 9 days as Klucel suspension starting 24 hrs after tumor inoculation relative to control; format: functional; conditions: route intraperitoneal
How it was run: (§3)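 P388 leukemia given as an ascitic fluid cell inoculum, ip, to mice of the strain and sex in each line. Nine daily ip doses were given in a Klucel (hydroxypropylcellulose) suspension, starting 24 h after inoculation. Read-out is median survival time as %T/C, with >125 taken as significant; a "cure" means 30-day survival.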

P388 [6] = assay: Antitumor activity against mouse P388 cells allografted in female CDF1 mouse assessed as change in body weight at 50 mg/kg, ip administered daily for 9 days as Klucel suspension starting 24 hrs after tumor inoculation; format: functional; conditions: route intraperitoneal; how it was run: as §2
Mus musculus [7] = assay: Toxicity in male CDF1 mouse allografted with mouse P388 cells assessed as animal survival at 50 mg/kg, ip administered daily for 9 days as Klucel suspension starting 24 hrs after tumor inoculation; format: organism-based; design: dose 50 mg/kg, route intraperitoneal; conditions: in vivo
How it was run: (§4)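 P-388 leukemia ascitic fluid inoculated ip. Compound given ip as a suspension in Klucel (hydroxypropylcellulose), once daily for nine doses beginning 24 h post-inoculation. Acute toxicity assessed as toxicity-day survivors per group. Survival was followed up to 30 days, with 30-day survival counted as "cure". Follows NCI screening protocols.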

P388 [8] = assay: Antitumor activity against mouse P388 cells allografted in male CDF1 mouse assessed as change in body weight at 12.5 mg/kg, ip administered daily for 9 days as Klucel suspension starting 24 hrs after tumor inoculation; format: functional; conditions: route intraperitoneal; how it was run: as §2
L1210 [9] = assay: Antileukemic activity against mouse L1210 cells allografted in female BDF1 mouse assessed as host mean survival time at 100 mg/kg, ip administered daily for 9 days as Klucel suspension starting 24 hrs after tumor inoculation relative to control; format: functional; conditions: route intraperitoneal
How it was run: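 L1210 leukemia given as an ascitic fluid cell inoculum, ip, to mice of the strain and sex in each line. Test material was given ip for nine daily doses starting 24 h after inoculation, in a Klucel (hydroxypropylcellulose) suspension. Read-out is mean survival time as %T/C versus controls, with >125 taken as significant.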

L1210 [10] = assay: Antileukemic activity against mouse L1210 cells allografted in female BDF1 mouse assessed as change in body weight at 200 mg/kg, ip administered daily for 9 days as Klucel suspension starting 24 hrs after tumor inoculation; format: functional; conditions: route intraperitoneal
How it was run: (§5)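 Ascitic fluid carrying L1210 cells was inoculated ip. Compound was given ip as a Klucel (hydroxypropylcellulose) suspension in nine daily doses, starting 24 h after inoculation. Body-weight difference (treated minus control) was recorded on day 5. Survival was scored as %T/C of mean survival time.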

L1210 [11] = assay: Antileukemic activity against mouse L1210 cells allografted in female BDF1 mouse assessed as change in body weight at 100 mg/kg, ip administered daily for 9 days as Klucel suspension starting 24 hrs after tumor inoculation; format: functional; conditions: route intraperitoneal; how it was run: as §5
Mus musculus [12] = assay: Toxicity in female BDF1 mouse allografted with mouse P388 cells assessed as animal survival at 25 mg/kg, ip administered daily for 9 days as Klucel suspension starting 24 hrs after tumor inoculation; format: organism-based; design: dose 25 mg/kg, route intraperitoneal; conditions: in vivo; how it was run: as §4
P388 [13] = assay: Antitumor activity against mouse P388 cells allografted in male CDF1 mouse assessed as change in body weight at 6.25 mg/kg, ip administered daily for 9 days as Klucel suspension starting 24 hrs after tumor inoculation; format: functional; conditions: route intraperitoneal; how it was run: as §2
P388 [14] = assay: Antitumor activity against mouse P388 cells allografted in female CDF1 mouse assessed as disease cures by measuring 30-days host survival at 100 mg/kg, ip administered daily for 9 days as Klucel suspension starting 24 hrs after tumor inoculation relative to control; format: functional; conditions: route intraperitoneal; how it was run: as §3
P388 [15] = assay: Antitumor activity against mouse P388 cells allografted in male CDF1 mouse assessed as disease cures by measuring 30-days host survival at 25 mg/kg, ip administered daily for 9 days as Klucel suspension starting 24 hrs after tumor inoculation relative to control; format: functional; conditions: route intraperitoneal; how it was run: as §3
P388 [16] = assay: Antitumor activity against mouse P388 cells allografted in female CDF1 mouse assessed as disease cures by measuring 30-days host survival at 50 mg/kg, ip administered daily for 9 days as Klucel suspension starting 24 hrs after tumor inoculation relative to control; format: functional; conditions: route intraperitoneal; how it was run: as §3
P388 [17] = assay: Antitumor activity against mouse P388 cells allografted in female BDF1 mouse assessed as disease cures by measuring 30-days host survival at 6.25 mg/kg, ip administered daily for 9 days as Klucel suspension starting 24 hrs after tumor inoculation relative to control; format: functional; conditions: route intraperitoneal; how it was run: as §3
Mus musculus [18] = assay: Toxicity in female CDF1 mouse allografted with mouse P388 cells assessed as animal survival at 200 mg/kg, ip administered daily for 9 days as Klucel suspension starting 24 hrs after tumor inoculation; format: organism-based; design: dose 200 mg/kg, route intraperitoneal; conditions: in vivo; how it was run: as §4
L1210 [19] = assay: Antileukemic activity against mouse L1210 cells allografted in female BDF1 mouse assessed as change in body weight at 50 mg/kg, ip administered daily for 9 days as Klucel suspension starting 24 hrs after tumor inoculation; format: functional; conditions: route intraperitoneal; how it was run: as §5
Mus musculus [20] = assay: Toxicity in male CDF1 mouse allografted with mouse P388 cells assessed as animal survival at 25 mg/kg, ip administered daily for 9 days as Klucel suspension starting 24 hrs after tumor inoculation; format: organism-based; design: dose 25 mg/kg, route intraperitoneal; conditions: in vivo; how it was run: as §4
P388 [21] = assay: Antitumor activity against mouse P388 cells allografted in male CDF1 mouse assessed as disease cures by measuring 30-days host survival at 6.25 mg/kg, ip administered daily for 9 days as Klucel suspension starting 24 hrs after tumor inoculation relative to control; format: functional; conditions: route intraperitoneal; how it was run: as §3
P388 [22] = assay: Antitumor activity against mouse P388 cells allografted in female BDF1 mouse assessed as disease cures by measuring 30-days host survival at 25 mg/kg, ip administered daily for 9 days as Klucel suspension starting 24 hrs after tumor inoculation relative to control; format: functional; conditions: route intraperitoneal; how it was run: as §3
Mus musculus [23] = assay: Toxicity in female CDF1 mouse allografted with mouse P388 cells assessed as animal survival at 50 mg/kg, ip administered daily for 9 days as Klucel suspension starting 24 hrs after tumor inoculation; format: organism-based; design: dose 50 mg/kg, route intraperitoneal; conditions: in vivo; how it was run: as §4

CC(=O)OCc1c(COC(C)=O)c(-c2ccccc2)n2c1CCC2
Activity (Mus musculus [1]): Non-toxic | Activity (P388 [2]): -6.1 g | Activity (P388 [3]): 0.5 g | Activity (Mus musculus [4]): Toxic | T/C (P388 [5]): 126% | Activity (P388 [6]): -2.5 g | Activity (Mus musculus [7]): Non-toxic | Activity (P388 [8]): -0.2 g | T/C (L1210 [9]): 107% | Activity (L1210 [10]): -2.8 g | Activity (L1210 [11]): -2.3 g | Activity (Mus musculus [12]): Non-toxic | Activity (P388 [13]): -0.3 g | T/C (P388 [14]): 49% | T/C (P388 [15]): 142% | T/C (P388 [16]): 79% | T/C (P388 [17]): 107% | Activity (Mus musculus [18]): Toxic | Activity (L1210 [19]): -2.6 g | Activity (Mus musculus [20]): Non-toxic | T/C (P388 [21]): 125% | T/C (P388 [22]): 133% | Activity (Mus musculus [23]): Non-toxic
